The subject of data set [1] is Pseudomonas aeruginosa. Kind of data set: Antimicrobial activity against Pseudomonas aeruginosa isolate PA-SD2 harboring blaVIM-1 gene by Etest method. The data set is classed as functional.
For data set [2], the system named is Pseudomonas aeruginosa. Put plainly: Antimicrobial activity against Pseudomonas aeruginosa isolate PA-SL2 harboring blaVIM-13 gene by Etest method. The data set is classed as functional.
Data set [3] relates to Pseudomonas aeruginosa. Put plainly: Antimicrobial activity against Pseudomonas aeruginosa PAO1 harboring pUCP carrying VIM-1 gene by Etest method. The data set is classed as functional. The gist of the method: (§1)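 Etest MICs of piperacillin, piperacillin-tazobactam, ceftazidime, cefepime, cefotaxime, aztreonam, imipenem and meropenem, run per manufacturer's recommendations. Strains were E. coli XL1-Blue or P. aeruginosa PAO1 carrying pUCP24-derived plasmids with blaVIM-1 or blaVIM-13 (cloned by EcoRI) inserted in the lacZ-promoter orientation. E. coli transformants were selected on 10 μg/ml gentamicin MacConkey agar; PAO1 electroporants were selected on 50 μg/ml gentamicin LB agar.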

Data set [4] concerns Pseudomonas aeruginosa. Kind of data set: Antimicrobial activity against Pseudomonas aeruginosa PAO1 harboring pUCP carrying VIM-13 gene by Etest method. Type of data set: functional. The gist of the method: as §1
The subject of data set [5] is Pseudomonas aeruginosa. Kind of data set: Antimicrobial activity against Pseudomonas aeruginosa PAO1 by Etest method. The data set is classed as functional.
Data set [6] deals with Escherichia coli. Put plainly: Antimicrobial activity against Escherichia coli XL1-Blue harboring pUCP carrying VIM-1 gene by Etest method. The data set is classed as functional. The gist of the method: as §1
Data set [7] deals with Escherichia coli. Kind of data set: Antimicrobial activity against Escherichia coli XL1-Blue harboring pUCP carrying VIM-13 gene by Etest method. Type of data set: functional. The gist of the method: as §1
In data set [8] the test system is Escherichia coli. Kind of data set: Antimicrobial activity against Escherichia coli XL1-Blue by Etest method. The data set is classed as functional.
For data set [9], the system named is Pseudomonas aeruginosa. Kind of data set: Antimicrobial activity against Pseudomonas aeruginosa isolate PA-SD2 harboring blaVIM-1 gene by Etest method in presence of Tazobactam. Type of data set: functional.
For data set [10], the system named is Pseudomonas aeruginosa. Kind of data set: Antimicrobial activity against Pseudomonas aeruginosa isolate PA-SL2 harboring blaVIM-13 gene by Etest method in presence of Tazobactam. Type of data set: functional.
In data set [11] the test system is Pseudomonas aeruginosa. Kind of data set: Antimicrobial activity against Pseudomonas aeruginosa PAO1 harboring pUCP carrying VIM-1 gene by Etest method in presence of Tazobactam. The data set is classed as functional.
Data set [12] deals with Pseudomonas aeruginosa. Put plainly: Antimicrobial activity against Pseudomonas aeruginosa PAO1 harboring pUCP carrying VIM-13 gene by Etest method in presence of Tazobactam. The data set is classed as functional.
Data set [13] relates to Pseudomonas aeruginosa. Kind of data set: Antimicrobial activity against Pseudomonas aeruginosa PAO1 by Etest method in presence of Tazobactam. Type of data set: functional. The gist of the method: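 Etest MICs of piperacillin-tazobactam for P. aeruginosa PAO1 electroporated with pUCP24 carrying cloned blaVIM-1 or blaVIM-13, with the insert in lacZ promoter orientation. Transformants were selected on 50 μg/ml gentamicin LB agar. Testing followed the manufacturer's recommendations, with CLSI breakpoints.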

The test system of data set [14] is Escherichia coli. Kind of data set: Antimicrobial activity against Escherichia coli XL1-Blue harboring pUCP carrying VIM-1 gene by Etest method in presence of Tazobactam. The data set is classed as functional. A digest of the protocol: as §1
The subject of data set [15] is Escherichia coli. Kind of data set: Antimicrobial activity against Escherichia coli XL1-Blue harboring pUCP carrying VIM-13 gene by Etest method in presence of Tazobactam. Type of data set: functional. The gist of the method: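 blaVIM-13 was PCR-amplified, passed through pGEM-T, and moved as an EcoRI fragment into pUCP24, with the insert oriented with the lacZ promoter (checked by PCR and sequencing). It was transformed into CaCl2-competent E. coli XL1-Blue and selected on MacConkey agar with 10 μg/ml gentamicin. Piperacillin-tazobactam MIC was read by Etest strip.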

The test system of data set [16] is Escherichia coli. Put plainly: Antimicrobial activity against Escherichia coli XL1-Blue by Etest method in presence of Tazobactam. The data set is classed as functional.
The subject of data set [17] is CC(=O)OCC1=C(C(=O)O)N2C(=O)[C@@H](NC(=O)Cc3cccs3)[C@H]2SC1. Conditions: Pseudomonas aeruginosa.
Data set [18] deals with CC(C)(O/N=C(\C(=O)N[C@@H]1C(=O)N2C(C(=O)[O-])=C(C[n+]3ccccc3)CS[C@H]12)c1csc(N)n1)C(=O)O. Conditions: Pseudomonas aeruginosa.
Data set [19] deals with CC1(C)S[C@@H]2[C@H](NC(=O)Cc3ccccc3)C(=O)N2[C@H]1C(=O)O. Particulars: Pseudomonas aeruginosa.
In data set [20] the test system is CC1(C)S[C@@H]2[C@H](NC(=O)[C@H](N)c3ccccc3)C(=O)N2[C@H]1C(=O)O. Conditions: Pseudomonas aeruginosa.
In data set [21] the test system is CCN1CCN(C(=O)N[C@@H](C(=O)N[C@@H]2C(=O)N3[C@@H]2SC(C)(C)[C@@H]3C(=O)O)c2ccccc2)C(=O)C1=O. Particulars: Pseudomonas aeruginosa.
The subject of data set [22] is CO/N=C(\C(=O)N[C@@H]1C(=O)N2C(C(=O)O)=C(COC(C)=O)CS[C@H]12)c1csc(N)n1. Conditions: Pseudomonas aeruginosa.
The test system of data set [23] is CO/N=C(\C(=O)N[C@@H]1C(=O)N2C(C(=O)O)=C(COC(N)=O)CS[C@H]12)c1ccco1. Particulars: Pseudomonas aeruginosa.
In data set [24] the test system is C[C@@H](O)[C@H]1C(=O)N2C(C(=O)O)=C(S[C@@H]3CN[C@H](C(=O)N(C)C)C3)[C@H](C)[C@H]12. Particulars: Pseudomonas aeruginosa.
Data set [25] has as its system CC(=O)OCC1=C(C(=O)O)N2C(=O)[C@@H](NC(=O)Cc3cccs3)[C@H]2SC1. Conditions: Pseudomonas aeruginosa. This is another data set of the same source.
The test system of data set [26] is CC(C)(O/N=C(\C(=O)N[C@@H]1C(=O)N2C(C(=O)[O-])=C(C[n+]3ccccc3)CS[C@H]12)c1csc(N)n1)C(=O)O. Conditions: Pseudomonas aeruginosa. This is another data set of the same source.
Data set [27] relates to CC1(C)S[C@@H]2[C@H](NC(=O)Cc3ccccc3)C(=O)N2[C@H]1C(=O)O. Particulars: Pseudomonas aeruginosa. This is another data set of the same source.
Data set [28] concerns CC1(C)S[C@@H]2[C@H](NC(=O)[C@H](N)c3ccccc3)C(=O)N2[C@H]1C(=O)O. Conditions: Pseudomonas aeruginosa. The source holds these as a separate data set.
The subject of data set [29] is CCN1CCN(C(=O)N[C@@H](C(=O)N[C@@H]2C(=O)N3[C@@H]2SC(C)(C)[C@@H]3C(=O)O)c2ccccc2)C(=O)C1=O. Conditions: Pseudomonas aeruginosa. The source holds these as a separate data set.
Data set [30] relates to CO/N=C(\C(=O)N[C@@H]1C(=O)N2C(C(=O)O)=C(COC(C)=O)CS[C@H]12)c1csc(N)n1. Particulars: Pseudomonas aeruginosa. The source holds these as a separate data set.
The test system of data set [31] is CO/N=C(\C(=O)N[C@@H]1C(=O)N2C(C(=O)O)=C(COC(N)=O)CS[C@H]12)c1ccco1. Particulars: Pseudomonas aeruginosa. The source holds these as a separate data set.
Data set [32] concerns C[C@@H](O)[C@H]1C(=O)N2C(C(=O)O)=C(S[C@@H]3CN[C@H](C(=O)N(C)C)C3)[C@H](C)[C@H]12. Conditions: Pseudomonas aeruginosa. This is another data set of the same source.

Values after ≈ are worked out from the molar mass of the structure shown.

Consider `CCN1CCN(C(=O)N[C@@H](C(=O)N[C@@H]2C(=O)N3[C@@H]2SC(C)(C)[C@@H]3C(=O)O)c2ccccc2)C(=O)C1=O` [PIPERACILLIN], for which the MIC against Pseudomonas aeruginosa [1] is over 256 µg/mL; with Pseudomonas aeruginosa [2], over 256 µg/mL; in the data set on Pseudomonas aeruginosa [3] it was 64 µg/mL (≈ 124 µM); against Pseudomonas aeruginosa [4], 192 µg/mL (≈ 371 µM); with Pseudomonas aeruginosa [5], 3 µg/mL (≈ 5.8 µM); against Escherichia coli [6], 6 µg/mL (≈ 11.6 µM). Besides, the MIC in the data set on Escherichia coli [7] is 8 µg/mL (≈ 15.5 µM); in the data set with Escherichia coli [8], 1.5 µg/mL (≈ 2.9 µM); in the data set on Pseudomonas aeruginosa [9] it was over 256 µg/mL; in the data set with Pseudomonas aeruginosa [10], over 256 µg/mL; in the data set on Pseudomonas aeruginosa [11], 48 µg/mL; in the data set on Pseudomonas aeruginosa [12], 192 µg/mL. Moreover, the MIC in the data set on Pseudomonas aeruginosa [13] was 3 µg/mL; in the data set on Escherichia coli [14], 6 µg/mL; with Escherichia coli [15], 8 µg/mL; in the data set on Escherichia coli [16], 1 µg/mL.
Regarding “Class B carbapenemase VIM-13 (Pseudomonas aeruginosa) (from UniProt Q2HY42)”, the Km turned out to be 76 µM in [17]; 509 µM in data set [18]; 1130 µM in data set [19]; 197 µM in data set [20]; 729 µM in [21]; 233 µM in data set [22]. Besides, the figures for the Km in data set [23] and in data set [24] were 56 µM and 15.5 µM, respectively. The kcat in data set [17] was 656 s⁻¹; in [18], 10 s⁻¹; in data set [19] it was 757 s⁻¹; in data set [20], 67 s⁻¹; in data set [21] it was 362 s⁻¹; in data set [22], 612 s⁻¹. The values for the kcat in data set [23] and in [24] were 283 s⁻¹ and 9 s⁻¹, respectively. Further, the catalytic efficiency (kcat/Km) came out at 8.6e+06 M⁻¹ s⁻¹ in data set [25]; 1.9 M⁻¹ s⁻¹ in [26]; 670000 M⁻¹ s⁻¹ in data set [27]; 340000 M⁻¹ s⁻¹ in data set [28]; 490000 M⁻¹ s⁻¹ in data set [29]; 2.6e+06 M⁻¹ s⁻¹ in data set [30]. The kcat/Km in data set [31] came out at 5e+06 M⁻¹ s⁻¹; in [32], 592000 M⁻¹ s⁻¹.

As a reminder, the MIC is the lowest concentration that inhibits growth of the organism. In general, Km refers to the concentration of substrate that gives half-maximal velocity. As usually defined, the kcat is the maximal rate divided by the concentration of active sites. As usually defined, the kcat/Km is the turnover number divided by the Michaelis constant.

For the origin of these results see ChEMBL document CHEMBL1275500, “Characterization of the new metallo-beta-lactamase VIM-13 and its integron-borne gene from a Pseudomonas aeruginosa clinical isolate in Spain” (Antimicrob Agents Chemother, 2008).
